Reference: PubChem BioAssay
Active and inactive are the calls of the source.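 The calls were made as follows, unless noted: active = Her2 level under about 52% in both replicate screens, with viability over 70% of control (limit read from the data); inconclusive = Her2 under the limit in one screen only, or viability under 70%; inactive = Her2 level above the set limit.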

Legend:
[1] = Her2 expression decrease, cell viability multiplex – SKBR3 breast tumor cells, AlphaScreen, ATP viability, primary screen (AID 461); conditions: SKBR3 Her2 protein level, 18-24 h, measured here: SKBR3 viability, ATP luminescence, at 10 µM;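 as to Her2 level: lower value means less Her2 protein in the cells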;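 as to viability: percent of carrier control wells set as 100% viability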
[2] = biological target: Receptor tyrosine-protein kinase erbB-2 (Homo sapiens) (UniProt P04626); assay: as above; conditions: 18-24 h, at 10 µM, stronger effect = lower value
Receptor tyrosine-protein kinase erbB-2 (Homo sapiens), sequence (P04626 whole entry, looked up): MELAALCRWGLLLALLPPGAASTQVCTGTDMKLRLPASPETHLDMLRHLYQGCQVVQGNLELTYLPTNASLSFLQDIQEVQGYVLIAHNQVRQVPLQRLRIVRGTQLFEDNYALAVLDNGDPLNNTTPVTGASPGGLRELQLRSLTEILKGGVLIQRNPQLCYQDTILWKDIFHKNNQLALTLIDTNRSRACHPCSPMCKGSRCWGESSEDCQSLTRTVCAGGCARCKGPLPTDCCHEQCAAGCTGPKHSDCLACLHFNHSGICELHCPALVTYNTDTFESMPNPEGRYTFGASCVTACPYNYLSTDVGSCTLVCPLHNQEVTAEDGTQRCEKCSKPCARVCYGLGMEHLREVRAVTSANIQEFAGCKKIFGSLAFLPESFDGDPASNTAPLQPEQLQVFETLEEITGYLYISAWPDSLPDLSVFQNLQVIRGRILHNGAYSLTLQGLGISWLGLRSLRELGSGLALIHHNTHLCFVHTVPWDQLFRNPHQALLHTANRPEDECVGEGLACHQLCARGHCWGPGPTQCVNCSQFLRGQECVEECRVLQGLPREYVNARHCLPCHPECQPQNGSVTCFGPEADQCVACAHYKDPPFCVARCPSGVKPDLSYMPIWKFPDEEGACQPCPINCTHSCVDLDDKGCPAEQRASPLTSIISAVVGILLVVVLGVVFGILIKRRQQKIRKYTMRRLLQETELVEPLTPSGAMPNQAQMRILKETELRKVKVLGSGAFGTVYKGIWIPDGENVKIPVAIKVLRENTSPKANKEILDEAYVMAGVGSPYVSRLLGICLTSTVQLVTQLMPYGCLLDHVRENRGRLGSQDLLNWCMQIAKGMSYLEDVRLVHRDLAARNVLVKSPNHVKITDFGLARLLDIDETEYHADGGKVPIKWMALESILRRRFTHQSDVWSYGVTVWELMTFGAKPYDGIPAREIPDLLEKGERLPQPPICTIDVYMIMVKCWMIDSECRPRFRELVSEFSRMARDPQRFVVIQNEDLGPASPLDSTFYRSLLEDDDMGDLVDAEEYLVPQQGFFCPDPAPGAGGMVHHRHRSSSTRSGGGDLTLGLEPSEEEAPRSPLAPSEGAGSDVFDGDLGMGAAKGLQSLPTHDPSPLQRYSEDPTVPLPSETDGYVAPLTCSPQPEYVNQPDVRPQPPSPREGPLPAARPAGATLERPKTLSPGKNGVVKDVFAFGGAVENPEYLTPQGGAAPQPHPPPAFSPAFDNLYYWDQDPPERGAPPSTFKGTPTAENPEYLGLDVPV

[3] = reduced viability of SK-BR-3 breast cancer cells – cell-based, 24 h, human, pilot screen (AID 572;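 active = viability at or below 10% of carrier control in both of two separate runs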;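 also: compound exposure lasted between 18 and 24 h rather than exactly 24 h; 100% = carrier-treated control wells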); conditions: SK-BR-3 viability, CellTiter-Glo luminescence, at 10 µM, stronger effect = lower value
[4] = HUVEC growth inhibition – cell-based, human, primary screen (AID 575;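 active = viability at or below 30% in both replicate assays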;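 also: 100% = median of untreated cell wells with 0.1% DMSO on each plate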); conditions: HUVEC proliferation, CellTiter-Glo luminescence, 72 h; at 10 µM; stronger effect = lower value
Summary of the method: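 Timing: 72 h treatment at 37 °C; material: HUVEC primary cells; technique: CellTiter-Glo luminescence measuring cellular ATP; controls: vehicle and MePR control wells; measure: percent of median DMSO-control luminescence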

[5] = H69AR cell proliferation blockers – human, duplicate replicates, primary screen (AID 580;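 active = viability at or under a set limit in both replicates, limit being median viability minus 3 SD, cut at about 48% in these data, passing the limit was not always enough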;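 also: 100% = mean luminescence of untreated wells and 0% = no signal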); conditions: H69AR lung tumor cells viability, ATP luminescence, 72 h; at 10 µM; stronger effect = lower value
[6] = MRP1 drug-resistance reversers in H69AR cells – cell-based, doxorubicin co-treatment, pilot screen (AID 601;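 active = viability loss from added drug above about 55%, and viability with drug at most 40%, in both replicates, limit read from the data, passing the limit was not always enough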); conditions: CellTiter-Glo, 72 h, at 10 µM; for differential viability (reversal): stronger effect = higher value
[7] = yeast transport mutant growth inhibition pilot in 384-well plates, post-Golgi transport modulator project (AID 636; in the data active = inhibition above about 31%); conditions: absorbance 615 nm, about 18 h, stronger effect = higher value
[8] = growth suppression of yeast trafficking mutant, preliminary HTS, modulators of trafficking downstream of Golgi apparatus project, 1536-format plate, OD 615 nm (AID 637; in the data active = inhibition above about 30%); conditions: yeast transport mutant growth, absorbance 615 nm, 18 h; stronger effect = higher value
[9] = H69AR cells + 2 uM doxorubicin, measured here: viability with 2 uM doxorubicin, stronger effect = lower value
[10] = H69AR cells, compound alone cytotoxicity

SMILES	viability [1] [%]	Her2 level [2]	viability [3]	viability [4]	viability [5]	differential viability (reversal) ([6]; H69AR cells + 2 uM doxorubicin)	viability [6, 9] [%]	viability [6, 10] [%]	inhibition [7]	inhibition [8]
Cc1cc(OC(=O)N2CCOCC2)cc(C)c1Cl	93.5	94.5% (inactive)	93.5% (inactive)	88.7% (inactive)	105% (inactive)	19.9% (inactive)	84.9	105	-3.55% (inactive)	-6.35% (inactive)
Cc1c(C(=O)O)oc2ccc(S(=O)(=O)NCCC3=CCCCC3)cc12	100	98.5% (inactive)	100% (inactive)	95.9% (inactive)	101% (inactive)	6.48% (inactive)	94.3	101	-3.16% (inactive)	-9.52% (inactive)
Cc1c(NC2=NC3(CCCCC3)Cc3ccccc32)c(=O)n(-c2ccccc2)n1C	79.5	108% (inactive)	79.5% (inactive)	95.5% (inactive)	92.5% (inactive)	5.08% (inactive)	87.5	92.5	-5.13% (inactive)	2.67% (inactive)
O=C(Nc1nccs1)c1ccc(COc2ccccc2Br)o1	118	91.5% (inactive)	118% (inactive)	50.3% (inactive)	80.9% (inactive)	-2.83% (inactive)	83.7	80.9	-2.27% (inactive)	-7.26% (inactive)
Cc1cc(NC(=O)CCC(=O)N(CCc2ccccc2)C(C(=O)NC2CCCC2)c2ccco2)no1 (stereo not given)	85.5	99% (inactive)	85.5% (inactive)	79.2% (inactive)	99.2% (inactive)	4.1% (inactive)	95.1	99.2	1.47% (inactive)	-2.13% (inactive)
CC1=C(C)[N+](=O)C2CCCCC2N1[O-] (stereo not given)	89	112% (inactive)	89% (inactive)	104% (inactive)	94.4% (inactive)	9.79% (inactive)	84.6	94.4	-5.97% (inactive)	-9.34% (inactive)
COc1ccccc1-c1cc(C(=O)NCCCn2ccnc2)no1	82	80% (inactive)	82% (inactive)	88.5% (inactive)	97.4% (inactive)	14.3% (inactive)	83.1	97.4	-7.03% (inactive)	-2.17% (inactive)
O=S(=O)(NCCSc1ccccc1)c1cccs1	95	86% (inactive)	95% (inactive)	102% (inactive)	86.4% (inactive)	11.9% (inactive)	74.6	86.4	-6.49% (inactive)	-5.5% (inactive)
O=C(Nc1ccc(CN2CCCCC2)cc1)c1ccc2c(c1)OCO2	80.5	75% (inactive)	80.5% (inactive)	98.8% (inactive)	91.6% (inactive)	11.9% (inactive)	79.7	91.6	-2.5% (inactive)	-4.44% (inactive)
Cc1noc(C)c1S(=O)(=O)NCCN1CCN(c2ccccc2)CC1	96	98.5% (inactive)	96% (inactive)	96.4% (inactive)	96.1% (inactive)	3.43% (inactive)	92.7	96.1	-0.79% (inactive)	-0.79% (inactive)
O=S(=O)(c1ccc(-c2csc(-c3cccnc3)n2)cc1)N1CCCCC1	106	102% (inactive)	106% (inactive)	81.1% (inactive)	84.2% (inactive)	1.22% (inactive)	83	84.2	0% (inactive)	-1.75% (inactive)
O=C(Cn1c(=O)[nH]n(-c2ccccc2)c1=O)N1CCCc2ccccc21	116	96% (inactive)	116% (inactive)	82.1% (inactive)	93.7% (inactive)	8.74% (inactive)	85	93.7	-5.73% (inactive)	-4.92% (inactive)
O=C1CSC(=Nc2ccc(O)cc2)N1c1ccc(O)cc1	93	89.5% (inactive)	93% (inactive)	89.2% (inactive)	91.4% (inactive)	9.79% (inactive)	81.6	91.4	-7.07% (inactive)	-1.64% (inactive)
CC1(C)CC(=O)C(C=NCCc2ccc(S(N)(=O)=O)cc2)=C(O)C1	116	95% (inactive)	116% (inactive)	98.7% (inactive)	88% (inactive)	-2.06% (inactive)	90	88	-6.13% (inactive)	-2.3% (inactive)
CCn1c(SCC(=O)Nc2nc(C)cs2)nnc1-c1ccco1	106	87.5% (inactive)	106% (inactive)	110% (inactive)	92% (inactive)	4.38% (inactive)	87.7	92	-3.33% (inactive)	-2% (inactive)
COc1ccccc1C(=O)Nc1ccc(N2CCN(S(C)(=O)=O)CC2)cc1	99.5	106% (inactive)	99.5% (inactive)	144% (inactive)	97.2% (inactive)	12.7% (inactive)	84.5	97.2	-1.89% (inactive)	-4% (inactive)

SMILES	viability [1] [%]	Her2 level [2]	viability [3]	viability [4]	viability [5]	differential viability (reversal) ([6]; H69AR cells + 2 uM doxorubicin)	viability [6, 9] [%]	viability [6, 10] [%]	inhibition [7]	inhibition [8]
Cc1cc(NC(=O)COc2cccc(Oc3ccccc3)c2)no1	75.5	90% (inactive)	75.5% (inactive)	50.9% (inactive)	22.4% (active)	-38.2% (inactive)	60.6	22.4	-0.38% (inactive)	3.33% (inactive)
COc1cc(C(=O)N2CCC(NC(=O)C(Cc3ccc(C)cc3)NC(C)=O)CC2)cc(OC)c1OC (stereo not given)	92	86% (inactive)	92% (inactive)	97.8% (inactive)	98% (inactive)	7.71% (inactive)	90.3	98	-2.84% (inactive)	0.16% (inactive)
Cc1ccc2c(CNCc3ccco3)cc(=O)oc2c1	117	94.5% (inactive)	117% (inactive)	84.1% (inactive)	93.5% (inactive)	11.5% (inactive)	81.9	93.5	-1.07% (inactive)	-4.03% (inactive)
CCN(CC)C(=O)CSc1nc2ccc(NC(=O)CSc3nccn3C)cc2s1	88.5	93.5% (inactive)	88.5% (inactive)	68.2% (inactive)	91% (inactive)	6.22% (inactive)	84.8	91	-4.47% (inactive)	-1.45% (inactive)
O=C1CC(N2CCN(c3ccc(Cl)c(Cl)c3)CC2)C(=O)N1 (stereo not given)	67.5	103% (inactive)	67.5% (inactive)	76.5% (inactive)	107% (inactive)	18.3% (inactive)	89.1	107	-2.84% (inactive)	27.7% (inactive)
CCCCCCNC(=O)Cc1c(O)c2ccccc2[nH]c1=O	105	90.5% (inactive)	105% (inactive)	114% (inactive)	94.9% (inactive)	14.7% (inactive)	80.2	94.9	-5.27% (inactive)	7.67% (inactive)
CCn1c(Cc2ccc(OC)cc2)nnc1SCC(=O)Nc1cccc(C(=O)OC)c1	89.5	86.5% (inactive)	89.5% (inactive)	85.8% (inactive)	103% (inactive)	7.12% (inactive)	95.7	103	-1.45% (inactive)	-2.86% (inactive)
O=C(Nc1ccc(-c2noc(-c3cccs3)n2)cc1)c1cccnc1	74.5	93% (inactive)	74.5% (inactive)	54% (inactive)	32.9% (active)	-46.6% (inactive)	79.5	32.9	-0.81% (inactive)	-8.69% (inactive)
Oc1c(Cl)cc(Cl)cc1CNc1ccc(Br)cn1	100	88% (inactive)	100% (inactive)	74.8% (inactive)	93.2% (inactive)	-3.58% (inactive)	96.8	93.2	1.58% (inactive)	13.4% (inactive)
CN(Cc1cccs1)C(=O)CCc1ccc(S(=O)(=O)N2CCOCC2)cc1	97.5	116% (inactive)	97.5% (inactive)	111% (inactive)	87.4% (inactive)	-10.2% (inactive)	97.6	87.4	-5.06% (inactive)	-12.5% (inactive)
COC(=O)C(NC(C)=O)(Nc1ccccn1)C(F)(F)F (stereo not given)	98	78% (inactive)	98% (inactive)	105% (inactive)	89% (inactive)	-5.41% (inactive)	94.4	89	-1.97% (inactive)	-7.64% (inactive)
Cc1c(C(=O)NCc2cccnc2)oc2ccc(S(=O)(=O)N3CCCCC3)cc12	71.5	89% (inactive)	71.5% (inactive)	65.6% (inactive)	70.5% (inactive)	-20.9% (inactive)	91.4	70.5	-0.39% (inactive)	4.1% (inactive)
Cc1nc(-c2cccc(N)c2)cs1	103	94.5% (inactive)	103% (inactive)	84.3% (inactive)	103% (inactive)	6.14% (inactive)	96.8	103	-1.33% (inactive)	-2.3% (inactive)
O=C(O)c1cc2nc(-c3ccc(F)cc3)cc(C(F)(F)F)n2n1	94	118% (inactive)	94% (inactive)	82% (inactive)	93.2% (inactive)	4% (inactive)	89.2	93.2	-2.24% (inactive)	-1% (inactive)
N#Cc1nc(-c2cccs2)oc1NCCc1ccccc1	93.5	86.5% (inactive)	93.5% (inactive)	84.3% (inactive)	102% (inactive)	18.3% (inactive)	83.4	102	-1.18% (inactive)	1.29% (inactive)
COCCOC(=O)C1=C(C)Nc2ncnn2C1c1ccc(F)cc1 (stereo not given)	90	87.5% (inactive)	90% (inactive)	103% (inactive)	85.8% (inactive)	3.85% (inactive)	82	85.8	-3.6% (inactive)	-1.48% (inactive)
